# Screening data (PubChem BioAssay)
# miR-122 sensor = inhibitors of miR-122 in Huh7 cells. Huh7 miR-122 Renilla luciferase sensor, 48 h; neutral wells = 0, positive control = 100. activation (reporter increase), % at 12.5 µM. hit rate 0.3% among 340,000. AID 602342;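 active means mean replicate activation score at least 90 and every replicate individually at or above 90; inconclusive means only one of the two criteria met; inactive means neither criterion met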;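 further: higher luciferase means less miR-122 activity so hits act as miR-122 inhibitors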
# E-sel inducer = E-selectin induction on HUVECs. HUVEC E-selectin immunofluorescence imaging; normalized: neutral wells 0, TNF-alpha wells 100. activation, % at 7.58 µM. hit rate 0.37% among 260,000;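 active means mean E-selectin-positive cell signal at least 10% of the positive control, reached in at least 60% of replicates, without over 20% cell loss; inconclusive means no rule given, readout overlaps actives, possibly toxicity-flagged; inactive means the rest, including those meeting only one limit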
# Target sequence (P16581 whole entry, looked up): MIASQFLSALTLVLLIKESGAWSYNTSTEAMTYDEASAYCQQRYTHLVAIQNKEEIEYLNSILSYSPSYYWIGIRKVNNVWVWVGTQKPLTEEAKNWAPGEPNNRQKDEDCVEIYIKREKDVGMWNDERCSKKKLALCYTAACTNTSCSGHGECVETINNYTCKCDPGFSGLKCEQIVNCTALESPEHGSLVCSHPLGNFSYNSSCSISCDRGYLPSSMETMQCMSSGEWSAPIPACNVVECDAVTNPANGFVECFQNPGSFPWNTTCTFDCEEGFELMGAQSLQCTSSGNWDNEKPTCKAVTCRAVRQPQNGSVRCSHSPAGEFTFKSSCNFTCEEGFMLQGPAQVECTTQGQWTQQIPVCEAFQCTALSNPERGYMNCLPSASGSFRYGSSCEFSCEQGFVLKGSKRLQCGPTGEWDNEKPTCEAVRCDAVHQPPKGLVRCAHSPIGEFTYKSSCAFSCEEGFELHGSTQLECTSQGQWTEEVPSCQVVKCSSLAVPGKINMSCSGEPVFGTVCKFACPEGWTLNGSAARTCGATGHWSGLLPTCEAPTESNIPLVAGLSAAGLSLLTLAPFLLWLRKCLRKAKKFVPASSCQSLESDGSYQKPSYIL
#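 Test system: HUVEC; input: 3,000 HUVEC/well; measured by: immunofluorescence imaging; read-out: % PE-positive cells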
# DENV2 CPE = DENV2-induced cell death inhibition. DENV2-infected cells, cytopathic effect rescue, plate reader. CPE inhibition, % at 9.99 µM. hit rate 1.7% among 350,000; in the data active means CPE inhibition above about 20%, passing the limit was not always enough; inconclusive means no clear call, values can overlap the other calls; tested in BHK-21 cells;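 further: 0% = median of neutral control wells and 100% = median of positive control wells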
# INS-1E GSIS act = GLuc luminescence reporter in INS-1E cells, primary screen for activators of glucose-dependent secretion of insulin; INS-1E GLuc reporter insulin secretion, 2-3 h; activation, % at 16.6 µM; hit rate 0.61% among 370,000; AID 743287;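 active means lowest replicate activation of at least 40%, so every replicate reaches that level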;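 further: 0% = median of neutral control wells and 100% = median of IBMX positive control wells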
# CFTR F508del cor = CFTR F508del correction in bronchial cells; activity (quench increase), % at 7.58 µM; CFBE cells, YFP halide quenching; stimulated with forskolin plus potentiator P3; % fluorescence drop versus neutral controls; hit rate 0.36% among 350,000;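 active means mean added fluorescence quench of at least 8% versus neutral control, with both replicates also reaching 8%; inconclusive means only one of the mean or replicate conditions met; inactive means mean below 8% and not both replicates reaching 8%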;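 further: cells transiently co-express mutant CFTR-F508del with the halide-sensitive YFP; corrector assay measuring rescue of mutant channel to the surface after 24 h compound exposure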
# ERAP1 HTS inh = ERAP1 (human) enzyme inhibition | recombinant ERAP1, Leu-AMC fluorescence, 60 min | AID 652197 | hit rate 0.15% among 340,000 | inhibition, % at 10.7 µM;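 active means mean replicate inhibition of at least 30%, or all replicates individually reaching that 30% level; inactive means mean below 30% and not every replicate reaching it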;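 further: 0% = neutral control wells and 100% = L-leucinethiol positive control wells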
# * hit, by the source's call; ? = inconclusive; . = no result given; ! = a repeat was not active; [ ] = remark or other dose. An excerpt weighted towards active compounds, which were near 2.6% of everything screened.
SMILES,miR-122 sensor,E-sel inducer,DENV2 CPE,INS-1E GSIS act,CFTR F508del cor,ERAP1 HTS inh
CN(C)CCCN1c2ccccc2Sc2ccc3ccccc3c21,-3.6,0.2,42.6*,-26.3,1.0,-0.2
CCS(=O)(=O)N1CCCCN2[C@H](C1)[C@H](c1ccc(C#Cc3ccccn3)cc1)[C@@H]2CO,0.9[16.7 µM],-0.3,52.5*,3.5,0.8,0.3
CC(C)NC(=O)Nc1ccc2c(c1)CC(=O)N([C@H](C)CO)C[C@@H](C)[C@@H](CN(C)Cc1ccc(Cl)c(Cl)c1)O2,-1.5[16.7 µM],47.0*,17.9,2.2,2.5,1.2
Cc1noc(C)c1S(=O)(=O)Nc1ccc2c(c1)C(=O)N([C@@H](C)CO)C[C@@H](C)[C@H](CN(C)C(=O)C1CCCCC1)OCCCC[C@H](C)O2,-6.9[16.7 µM],-0.2,-1.8,-12.5,-1.4,-4.2
CCn1cc(C(=O)NC(C)CCc2ccccc2)c(=O)c2cc(S(=O)(=O)N(C)C)ccc21 (stereo unspecified),-4.2,-0.2,50.6*,-47.8,-0.7,0.0
COc1ccccc1CNC(=O)C[C@@H]1CC[C@@H]2[C@H](COC[C@@H](O)CN2C(=O)Nc2ccc(Cl)cc2)O1,-5.4[16.7 µM],0.1,-1.2,-11.7,3.2,-1.9
CO[C@H]1CN(C)C(=O)c2ccc(NS(=O)(=O)c3ccc(C)cc3)cc2OC[C@H](C)NC[C@@H]1C,.,0.0,7.9,12.4,-2.1,0.1
CCOC(=O)[C@]12CCCC=C1N(CCc1ccc(OC)c(OC)c1)C(=O)[C@H](CC(=O)NCCCN1CCCC1=O)C2,.,-0.3,-2.5,.,0.8,-0.9
O=C(/C=C/c1cc(Br)ccc1O)c1ccco1,194.7*,-1.9,4.8,-48.0,-2.0,0.5
COc1cccc(CN(C)Cc2cc(=O)oc3c(C)c(C)ccc23)c1,2.9,-0.2,2.9,-23.9,2.3,1.7
COc1cccc(-n2c(=O)n(Cc3ccccc3)c(=O)c3[nH]cnc32)c1C,7.8,0.1,9.4,76.3*,-0.8,.
C[C@H](CO)N1C[C@H](C)[C@@H](CN(C)C(=O)Nc2cccc3ccccc23)Oc2ccc(NC(=O)CCC(F)(F)F)cc2CC1=O,1.6[16.7 µM],0.0,7.4,-10.5,0.1,3.1
CNC(=O)C[C@@H]1CC[C@H]2[C@@H](COC[C@H](O)CN2C(=O)c2ccc3c(c2)OCO3)O1,2.2[16.7 µM],0.0,-4.5,5.0,-3.8,-1.9
CCC(=O)Nc1ccc2c(c1)OC[C@@H](C)N(C(=O)c1ccccn1)C[C@@H](C)[C@H](OC)CN(C)C2=O,0.7[16.7 µM],-0.2,25.8*,6.6,.,0.4
CN1CCN(C(=O)C[C@@H]2CC[C@H]3[C@@H](COC[C@@H](O)CN3CC3CC3)O2)CC1,-5.7[16.7 µM],0.0,16.3,11.7,0.6,-1.0
CC(=O)NC[C@@H]1[C@@H](c2ccc(-c3cccnc3)cc2)[C@H](CO)N1C(=O)C1CCC1,0.0[16.7 µM],-0.1,30.8*,4.1,1.9,.
O=C(N[C@@H]1c2ccccc2CC[C@@H]1OCc1ccccc1)c1ccc(C(F)(F)F)cc1,-3.1,1.5,69.2*,4.8,2.0,10.5
C[C@@H]1CN([C@@H](C)CO)C(=O)c2cc(C#Cc3cccnc3)cnc2O[C@H]1CN(C)C,1.0[16.7 µM],0.1,-3.2,15.2,-0.5,-0.3
CC(C)CC#Cc1ccc2c(c1)O[C@@H](CN(C)C(=O)c1ccccc1)[C@H](C)CN([C@@H](C)CO)S2(=O)=O,9.5[16.7 µM],0.0,-2.1,-43.3,2.8,0.1
COCCCNC(=O)C[C@@H]1C[C@@]2(C(=O)OC)CC(C)(C)CC=C2N(Cc2ccc3c(c2)OCO3)C1=O,.,-0.1,12.9,1.9,0.3,-0.3
COc1ccc(-c2cnc3c(c2)C(=O)N([C@@H](C)CO)C[C@H](C)[C@@H](CN(C)Cc2ccccc2)O3)cc1,-8.4[16.7 µM],0.3,47.8*,-2.3,1.7,-0.6
CCCCOCCCNC(=O)C[C@@H]1C[C@@]2(C(=O)OCC)CCCC=C2N(CCc2ccc(OC)c(OC)c2)C1=O,.,0.0,27.6*,-15.1,-0.9,-4.2
C[C@@H]1CCCCO[C@@H](CN(C)Cc2ccc(Cl)c(Cl)c2)[C@@H](C)CN([C@H](C)CO)C(=O)c2cc(NC(=O)Nc3cccc4ccccc34)ccc2O1,12.9[16.7 µM],-0.2,21.9*,9.1,-0.6,-7.4
Cc1noc(C)c1NC(=O)Nc1ccc2c(c1)C(=O)N([C@@H](C)CO)C[C@@H](C)[C@@H](CN(C)Cc1ccc(C(F)(F)F)cc1)OCCCC[C@@H](C)O2,3.2[16.7 µM],0.4,-5.9,-8.5,4.1,-2.4
Nc1c(C(=O)N2CCCCC2)sc2nc3c(cc12)CCCC3,6.4,.,0.4,-7.7,-0.8,-2.4
SMILES,miR-122 sensor,E-sel inducer,DENV2 CPE,INS-1E GSIS act,CFTR F508del cor,ERAP1 HTS inh
COc1ccccc1CNC(=O)C[C@@H]1C[C@H]2c3cc(N(C)C)ccc3O[C@H]2[C@@H](CO)O1,-4.4[16.7 µM],0.2,47.1*,-9.8,0.9,-0.2
COc1ccc(OC)c(S(=O)(=O)Nc2ccc(C)c(C)c2)c1,88.2,.,.,-9.7,.,.
CC1=CC(=O)C(Sc2ccc(C)cc2)=CC1=O,10.0,.,94.8*,.,.,9.0
O=C(NN=Cc1ccccc1O)c1cccc([N+](=O)[O-])c1,-2.5,0.3,13.6,0.5,10.5*,-4.2
Cn1c(=O)[nH]c(=O)c2c1[nH]c(=S)n2Cc1ccc(Cl)cc1,-1.0,-0.3,-5.7,-19.4,-0.8,44.6*
O=c1cc(-c2ccccc2Cl)oc2cc(O)cc(O)c12,.,0.2,8.4,2.8,2.7,-4.0
C[C@@H]1CCCCO[C@H](CN(C)C(=O)Nc2ccc(C(F)(F)F)cc2)[C@@H](C)CN([C@H](C)CO)C(=O)c2cc(NS(=O)(=O)c3ccc(F)cc3)ccc2O1,4.2[16.7 µM],.,21.4*,16.9,0.7,-0.4
C[C@H](CO)N1C[C@H](C)[C@@H](CN(C)C(=O)NC2CCCCC2)Oc2c(NC(=O)Nc3ccc(C(F)(F)F)cc3)cccc2C1=O,13.4[16.7 µM],0.0,28.7*!,13.2,6.9,-0.5
Cc1cccc(S(=O)(=O)N2CCCCN3[C@H](CO)[C@H](c4ccc(-c5cccnc5)cc4)[C@H]3C2)c1,8.3[16.7 µM],-0.4,-5.2,-30.1,2.2,3.1
O=C(CCN1CCCCC1)N[C@H]1CC[C@@H](CCNS(=O)(=O)c2ccc(Cl)cc2)O[C@H]1CO,.,-1.6,18.6,8.4,2.1,4.4
Cc1noc(C)c1NC(=O)N(C)C[C@@H]1Oc2ccc(NS(=O)(=O)c3cccs3)cc2C(=O)N([C@H](C)CO)C[C@H]1C,-1.2[16.7 µM],-8.2,-9.2,-2.4,-2.9,0.6
CN[C@H]1C[C@@H](c2ccccc2)N(C(C)=O)C[C@H]1CO,-4.3,0.2,4.5,41.6*,-4.4,.
O=C(NCCCN1CCCC1=O)c1cc(S(=O)(=O)N2CCOCC2)ccc1Cl,.,-0.1,17.9,5.0,1.7,0.6
COc1ccc(NC(=O)CSc2n[nH]c(-c3ccco3)n2)cc1,1.2,.,1.2,5.4,-0.9,-0.3
COCC(=O)Nc1ccc2c(c1)C(=O)N(C)C[C@H](OC)[C@@H](C)CN(C(=O)COC)[C@@H](C)CO2,0.8[16.7 µM],0.0,-6.0,22.3,.,-4.9
N#Cc1cccnc1N1CCN(C(=O)c2ccccc2)CC1,-1.6,0.0,52.1*,18.3,-0.1,2.6
